Reference: ChEMBL document CHEMBL4477160, “Methylbenzene-Containing Polyketides from a Streptomyces that Spontaneously Acquired Rifampicin Resistance: Structural Elucidation and Biosynthesis” (J Nat Prod, 2016)
Calls of active or inactive are those of the source.

What was measured:
Escherichia coli = assay: Antimicrobial activity against Escherichia coli assessed as decrease in cell viability at 1.56 to 100 uM after 24 hrs; format: functional, organism-based
In short: (§1)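 Compounds in DMSO dispensed at a range of concentrations into 384-well plates. Each test strain was grown to OD620 ~0.5, diluted 2000-fold in LB medium and added to the wells. Plates were incubated 24 h at 37 °C. Viability was read as absorbance at 620 nm.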

Micrococcus luteus = assay: Antimicrobial activity against Micrococcus luteus assessed as decrease in cell viability at 1.56 to 100 uM after 24 hrs; format: functional, organism-based; in short: as §1
Staphylococcus aureus = assay: Antimicrobial activity against Staphylococcus aureus assessed as decrease in cell viability at 1.56 to 100 uM after 24 hrs; format: functional, organism-based; in short: as §1
Bacillus subtilis = assay: Antimicrobial activity against Bacillus subtilis assessed as decrease in cell viability at 1.56 to 100 uM after 24 hrs; format: functional, organism-based; in short: as §1
SK-OV-3 = assay: Cytotoxicity against human SKOV3 cells assessed as decrease in cell viability at 0.01 to 100 uM after 72 hrs by WST-8 assay; format: functional, cell-based
Homo sapiens = species on record: Homo sapiens; assay: Cytotoxicity against human ACC-MESO1 cells assessed as decrease in cell viability at 0.01 to 100 uM after 72 hrs by WST-8 assay; format: functional, cell-based
Jurkat = assay: Cytotoxicity against human Jurkat cells assessed as decrease in cell viability at 0.01 to 100 uM after 72 hrs by WST-8 assay; format: functional, cell-based

Measured: Activity

Cc1ccccc1/C=C/CCC(=O)NC1=C(O)CCC1=O
inactive: all assays above

Cc1ccccc1/C=C/C=C/C=C/C=C/C(=O)NC1=C(O)CCC1=O
inactive: all assays above
